Consider one molecule from ChEMBL document CHEMBL3526139, “Clinical pharmacokinetics, metabolism, and drug-drug interaction of carfilzomib” (Drug Metab Dispos, 2013).

For series [1], the target named is T1, Cytochrome P450 2D6 (Homo sapiens, UniProt P10635). In words: Drug metabolism in pooled human hepatocytes assessed as disapperance rate at 1 uM by LC-MS/MS analysis in presence of 10 uM CYP2D6 inhibitor quinidine. The series is classed as ADME, cell-based, Hepatocyte. The method in brief: (§1)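 Pooled human hepatocytes in suspension (~0.5 x 10^6 viable cells/mL) were incubated with 1 µM carfilzomib at 37°C under 5% CO2, with or without isoform-selective CYP chemical inhibitors. Reactions were quenched with acetonitrile at 0, 15, 30, 60 and 120 min. Carfilzomib was quantified by non-validated LC-MS/MS after protein precipitation.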
T1 sequence (P10635 whole entry, canonical isoform): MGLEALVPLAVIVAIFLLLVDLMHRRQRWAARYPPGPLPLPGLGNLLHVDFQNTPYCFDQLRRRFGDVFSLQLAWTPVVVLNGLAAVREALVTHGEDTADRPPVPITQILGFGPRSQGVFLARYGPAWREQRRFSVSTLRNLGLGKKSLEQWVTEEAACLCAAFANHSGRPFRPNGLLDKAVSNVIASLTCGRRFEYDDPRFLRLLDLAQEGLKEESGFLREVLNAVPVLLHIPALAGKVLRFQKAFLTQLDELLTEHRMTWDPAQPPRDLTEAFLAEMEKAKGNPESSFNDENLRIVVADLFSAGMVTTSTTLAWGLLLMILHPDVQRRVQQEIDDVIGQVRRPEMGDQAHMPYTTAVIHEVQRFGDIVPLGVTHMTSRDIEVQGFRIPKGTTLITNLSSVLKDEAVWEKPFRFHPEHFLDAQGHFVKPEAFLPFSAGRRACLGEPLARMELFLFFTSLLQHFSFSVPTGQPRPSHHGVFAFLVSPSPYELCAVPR

Series [2] has as its target T2, Cytochrome P450 3A (Homo sapiens, UniProt P08684+P20815+Q9HB55+P24462). In words: Time-dependent inhibition of CYP3A in human liver microsomes assessed as testosterone 6-hydroxylation using testosterone as substrate by LC-MS/MS analysis in presence of NADPH. In kind it is ADME. The method in brief:
(§2)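 Pooled HLM (16 donors) given carfilzomib 0.01–10 µM in duplicate at 37°C with a 30-min preincubation before probe substrate was added. Substrate was set near Km (testosterone Km 100 µM; midazolam Km 3.8 µM). Protein was 0.1 mg/mL, or 0.05 mg/mL with midazolam. Metabolite formation was read by LC-MS/MS after 5 min and expressed relative to 0.5% acetonitrile controls to give IC50.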

In series [3] the target is T2, Cytochrome P450 3A. The series can be described thus: Time-dependent inhibition of CYP3A in human liver microsomes preincubated for 30 mins with carfilzomib by LC-MS/MS analysis. In kind it is ADME. The conditions noted are these: microsomes. The procedure, abridged: as §2
The subject of another series is CYP1A2. The series can be described thus: Decrease in CYP1A2 gene expression in human hepatocytes at 2.5 uM after 3 days by qPCR analysis. The series is classed as ADME, cell-based, Hepatocyte. The method in brief: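 Hepatocytes were treated 3 days with carfilzomib (0.1–2.5 µM) or 0.08% DMSO, renewed daily. CYP3A mRNA was measured in 3 donors and CYP1A2 mRNA in one additional donor, both by qPCR. Values are triplicate means relative to DMSO.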
Background: Real-time PCR tracks product formation cycle by cycle.

Series [4] concerns the target T3, CYP3A (Homo sapiens, UniProt P08684+P20815+P24462+Q9HB55). The series can be described thus: Time-dependent inhibition of CYP3A in human liver microsomes assessed as midazolam 1'-hydroxylation using midazolam as substrate by LC-MS/MS analysis. In kind it is ADME. The conditions noted are these: probe midazolam (1'-hydroxylation). The procedure, abridged: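 Pooled HLM (16 donors, mixed sex), 37°C, duplicate. IC50: carfilzomib 0.01–10 µM preincubated 30 min, then midazolam near Km (3.8 µM) at 0.05 mg/mL protein, 5 min, LC-MS/MS, relative to 0.5% acetonitrile control. KI/kinact: 0–8 µM preincubated 0–30 min with 1.25 mg/mL HLM plus NADPH-generating system, diluted 25-fold, midazolam 40 µM for 5 min.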
In general terms: Liver microsomes are vesicles of endoplasmic reticulum, rich in cytochrome P450 enzymes.

Another series concerns the target Cytochrome P450 2C19 (Homo sapiens, UniProt P33261). The series can be described thus: Drug metabolism in pooled human hepatocytes assessed as disapperance rate at 1 uM by LC-MS/MS analysis in presence of 10 uM CYP2C19 inhibitor (+)-N-3-benzylnirvanol. The series is classed as ADME, cell-based, Hepatocyte. The method in brief: as §1
The target in series [5] is T3, CYP3A. The series can be described thus: Inhibition of CYP3A in human liver microsomes assessed as substrate metabolite formation using testosterone as substrate preincubated with microsomes for 30 mins prior to substrate addition measured after 5 mins by LC-MS/MS analysis. The series is classed as ADME. The conditions noted are these: probe testosterone. The method in brief:
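HLM (16-donor pool) were preincubated 30 min with carfilzomib 0.01–10 µM before addition of midazolam or testosterone at about Km. Metabolite formation was measured by LC-MS/MS after 5 min, in duplicate, relative to 0.5% acetonitrile controls.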

A short description of series [6]: Plasma protein binding in iv dosed human multiple myeloma patient at 15 mg/m'2 in first cycle and escalated to 20 mg/m'2 thereafter administered on days 1, 2, 8, 9, 15 and 16 of 28-day cycle over 2 to 10 mins by LC-MS/MS analysis. The series is classed as ADME, organism-based. The conditions noted are these: read-out: PPB (converted). The method in brief: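 Plasma taken at end of administration and 5 min after, on Days 1 and 15 of Cycle 1 and Day 15 of Cycle 2, was dialyzed 6 h at 37°C against pH 7.4 sodium phosphate buffer by rapid equilibrium dialysis. Samples were matrix-matched, extracted by acetonitrile precipitation and quantified by LC-MS/MS.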

The next series concerns the target T4, Cytochrome P450 1A2 (Homo sapiens, UniProt P05177).
T4 sequence (P05177 whole entry): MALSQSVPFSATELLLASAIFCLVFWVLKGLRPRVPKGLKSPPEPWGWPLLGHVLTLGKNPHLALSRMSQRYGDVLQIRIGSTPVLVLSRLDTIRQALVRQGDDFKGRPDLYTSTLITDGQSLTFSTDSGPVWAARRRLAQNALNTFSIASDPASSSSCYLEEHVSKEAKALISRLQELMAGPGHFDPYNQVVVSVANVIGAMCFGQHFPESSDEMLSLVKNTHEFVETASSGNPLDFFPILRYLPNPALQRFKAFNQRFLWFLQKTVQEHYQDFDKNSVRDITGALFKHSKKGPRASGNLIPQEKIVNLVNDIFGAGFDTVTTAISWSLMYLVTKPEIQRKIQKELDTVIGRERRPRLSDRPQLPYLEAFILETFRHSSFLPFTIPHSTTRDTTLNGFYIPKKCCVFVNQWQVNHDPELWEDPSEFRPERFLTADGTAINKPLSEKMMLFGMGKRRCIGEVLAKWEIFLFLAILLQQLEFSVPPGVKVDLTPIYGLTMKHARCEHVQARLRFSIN
In words: Inhibition of CYP1A2 in human liver microsomes using phenacetin as substrate after 5 mins by LC-MS/MS analysis. In kind it is ADME. The procedure, abridged:
(§3)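 Pooled HLM from 16 donors were incubated at 37°C in duplicate with carfilzomib 0.01–10 µM and probe substrate at about its Km. Substrates were phenacetin, amodiaquine, diclofenac, S-mephenytoin, dextromethorphan, testosterone and midazolam. Protein was 0.1 mg/mL, or 0.05 mg/mL with midazolam. Reactions ran 5 min without preincubation, then were quenched with acetonitrile. Metabolites were measured by LC-MS/MS relative to 0.5% acetonitrile controls.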

Series [7] is described as follows: Half life in human patient with relapsed solid tumor at 20 mg/m'2, iv administered on days 1, 2, 8, 9, 15 and 16 of 28-day cycle over 2 to 10 mins measured on day 1 of cycle 1 by LC-MS/MS analysis. The series is classed as ADME, organism-based. To be noted: in vivo. The procedure, abridged: (§4)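 Patients with relapsed solid tumors (n=3) received carfilzomib IV at 20 mg/m2. Plasma was sampled on Days 1 and 16 of Cycle 1 before dosing, at end of administration, and at 5, 15, 30 min and 1, 2, 4 h after. Samples underwent solid phase extraction and LC-MS/MS with d10-carfilzomib internal standard over 0.100–200 ng/mL. Parameters were derived noncompartmentally (constant IV infusion model) from actual elapsed time from infusion start.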

Series [8] is described as follows: Drug excretion in urine of iv dosed human patient with relapsed and refractory hematological malignancies assessed as morpholino-hPhe metabolite formation administered on days 1, 2, 8, 9, 15 and 16 of 28-day cycle over 2 to 10 mins by LC-MS/MS analysis. The series is classed as ADME, organism-based. The conditions noted are these: in vivo.
Series [9] is described as follows: AUC last in human patient with relapsed solid tumor at 20 mg/m'2, iv administered on days 1, 2, 8, 9, 15 and 16 of 28-day cycle over 2 to 10 mins measured on day 1 of cycle 1 by LC-MS/MS analysis. The conditions noted are these: plasma. In kind it is ADME, organism-based. On the set-up: route intravenous, time 0 - last. The method in brief:
as §4

The target of series [10] is T1, Cytochrome P450 2D6. In words: Inhibition of CYP2D6 in human liver microsomes using dextromethorphan as substrate after 5 mins by LC-MS/MS analysis. In kind it is ADME. The method in brief: as §3

Sequence of Cytochrome P450 2C19 (P33261 whole entry): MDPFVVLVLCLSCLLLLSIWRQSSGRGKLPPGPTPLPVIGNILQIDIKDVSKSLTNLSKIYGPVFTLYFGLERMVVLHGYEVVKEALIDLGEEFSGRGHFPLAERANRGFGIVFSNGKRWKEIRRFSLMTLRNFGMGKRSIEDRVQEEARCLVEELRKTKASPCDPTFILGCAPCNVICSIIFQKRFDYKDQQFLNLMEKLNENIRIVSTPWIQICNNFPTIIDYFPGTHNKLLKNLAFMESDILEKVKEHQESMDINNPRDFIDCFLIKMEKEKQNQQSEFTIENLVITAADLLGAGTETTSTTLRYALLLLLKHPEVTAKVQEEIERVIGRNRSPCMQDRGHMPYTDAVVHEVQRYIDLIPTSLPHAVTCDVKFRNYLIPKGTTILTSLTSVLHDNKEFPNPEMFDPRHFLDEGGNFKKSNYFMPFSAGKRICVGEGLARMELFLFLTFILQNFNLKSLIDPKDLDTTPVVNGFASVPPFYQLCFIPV

In the case of `CC(C)C[C@H](NC(=O)[C@H](CCc1ccccc1)NC(=O)CN1CCOCC1)C(=O)N[C@@H](Cc1ccccc1)C(=O)N[C@@H](CC(C)C)C(=O)[C@@]1(C)CO1` [CARFILZOMIB], the Drug metabolism was 0.013 min⁻¹ at Cytochrome P450 2D6 [1] and 0.016 min⁻¹ at Cytochrome P450 2C19. Also, the “inhibition (INH)” value is “Active” at Cytochrome P450 3A [2] and “Dose-dependent effect” on Cytochrome P450 3A [3]. This molecule also displayed an inhibition at 72 h, 2.5 µM with CYP1A2 of 40%. On CYP3A [4], the Ki is 11 µM. The kinact on CYP3A [4] is 0.00167 s⁻¹. The IC50 at 5 min at CYP3A [5] was > 0.97 µM. Further, in [6], the fraction unbound was 0.024. Besides, the half-maximal inhibitory concentration (IC50) on Cytochrome P450 1A2 and against Cytochrome P450 2D6 [10] was > 10 µM in each case. In series [7], the half-life was 1 h. Further, the Drug excretion entry in series [8] was “metabolite_detected”. The AUC(0-t) in [9] worked out at 238 ng·h/mL.

The term inhibition denotes the drop in the measured response relative to a control, in per cent. Read a low inhibition as a weak effect. What is called kinact is the maximal first-order rate at which the target is inactivated. Usually IC50 stands for the concentration needed to halve the response being measured. By half-life is commonly meant how long it takes for the measured level to halve. A high value points to slow decline. A word on the AUC(0-t): it is the area under the concentration-time curve up to a stated or last time point. Read a high AUC(0-t) as high exposure.
